In ChEMBL document CHEMBL1649352, “Catechin derivatives from Parapiptadenia rigida with in vitro wound-healing properties” (J Nat Prod, 2010):
The source made the active and inactive calls. The rule behind the calls is not given here.

Experiments:
[1] = test system: Jurkat; assay: Inhibition of TNFalpha-induced NF-kappaB activation in human Jurkat cells at 10 to 55 uM after 24 hrs by electrophoretic mobility shift assay; type: cell-based
In short: (§1)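 Jurkat T cells (3 × 10⁵ cells/mL) in RPMI 1640 with 10% FCS were preincubated 24 h with compound at 10, 20, 30 or 55 µM. They were then stimulated 1 h with rh-TNF-α 2.5 ng/mL. Nuclear extracts were probed with a [γ-³³P]-labelled NF-κB consensus oligonucleotide. Specificity was checked with a 100-fold molar excess of unlabelled oligo. Bands were quantified densitometrically by phosphorimager.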

[2] = target: Mitogen-activated protein kinase 14 (Homo sapiens, UniProt Q16539); assay: Inhibition of p38alpha after 1 hr by ELISA
[3] = test system: NIH3T3; assay: Antimigratory activity against Swiss albino mouse 3T3 cells assessed as increase of cell numbers at 1 to 20 uM after 12 hrs by scratch-wound assay; type: functional, cell-based
In short: (§2)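 Swiss 3T3 albino mouse fibroblasts, cultured in DMEM with 10% FCS and penicillin/streptomycin at 37 °C, 5% CO2. A scratch wound was made in the confluent monolayer. Compounds were tested at 1, 10 and 20 µM. PDGF 2 ng/mL served as positive control and a DMSO-only well as reference. The % increase in cells migrating and proliferating into the wounded area was read after 12 h. At least triplicate runs, mean ± SEM.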

[4] = test system: NIH3T3; assay: Antimigratory activity against Swiss albino mouse 3T3 cells assessed as increase of cell numbers at 2 ng/ml after 12 hrs by scratch-wound assay; type: functional
In short: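 Swiss 3T3 albino mouse fibroblasts were grown in DMEM with 10% fetal calf serum and penicillin/streptomycin at 37 °C and 5% CO2, and a scratch wound was made in the monolayer. PDGF (2 ng/mL) was incubated for 12 h. Read-out was the % of cells that migrated into and proliferated in the wounded area, relative to a cells-plus-DMSO control. At least triplicate; mean ± SEM.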

[5] = test system: Jurkat; assay: Inhibition of TNF-alpha-induced NFkappaB activation in human Jurkat cells at 10 to 20 uM after 24 hrs by electrophoretic mobility shift assay; type: cell-based; in short: as §1
[6] = test system: Jurkat; assay: Cytotoxicity against human Jurkat cells at 55 uM after 22 hrs by MTT assay; type: cell-based
[7] = test system: Jurkat; assay: Inhibition of TNF-alpha-induced NFkappaB activation in human Jurkat cells at 30 to 55 uM after 24 hrs by electrophoretic mobility shift assay; type: cell-based; in short: as §1
[8] = test system: NIH3T3; assay: Antimigratory activity against Swiss albino mouse 3T3 cells assessed as increase of cell numbers at 1 uM after 12 hrs by scratch-wound assay; type: functional, cell-based; in short: as §2
[9] = test system: NIH3T3; assay: Antimigratory activity against Swiss albino mouse 3T3 cells assessed as increase of cell numbers at 10 uM after 12 hrs by scratch-wound assay; type: functional, cell-based; in short: as §2

Mitogen-activated protein kinase 14, sequence (Q16539 whole entry): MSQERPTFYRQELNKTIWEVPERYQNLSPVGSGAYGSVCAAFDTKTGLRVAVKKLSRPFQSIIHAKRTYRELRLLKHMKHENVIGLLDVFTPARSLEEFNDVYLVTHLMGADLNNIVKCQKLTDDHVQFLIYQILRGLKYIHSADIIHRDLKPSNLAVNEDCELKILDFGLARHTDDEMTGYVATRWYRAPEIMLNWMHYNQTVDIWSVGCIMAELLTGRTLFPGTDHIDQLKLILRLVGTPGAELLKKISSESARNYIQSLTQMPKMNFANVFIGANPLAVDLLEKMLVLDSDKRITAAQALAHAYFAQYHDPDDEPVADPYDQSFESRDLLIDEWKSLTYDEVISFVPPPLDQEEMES

| Structure (SMILES) | Activity [1] | IC50 [2] | Activity [3] | further results |
| --- | --- | --- | --- | --- |
| COc1c(O)cc([C@H]2Oc3cc(O)cc(O)c3C[C@H]2O)cc1O | Active | 39.2 µM | – | – |
| COc1c(O)cc([C@H]2Oc3cc(O)cc(O)c3C[C@@H]2O)cc1O | Active | – | Active | – |
| COc1c(O)cc([C@H]2Oc3cc(O)cc(O)c3C[C@H]2OC(=O)c2cc(O)c(O)c(O)c2)cc1O | Active | – | Active | – |
| O=C(O[C@@H]1Cc2c(O)cc(O)cc2O[C@@H]1c1cc(O)c(O)c(O)c1)c1cc(O)c(O)c(O)c1 [EPIGALOCATECHIN GALLATE] | Active | 2.21 µM | Active | Activity [4]: 59.5% |
| COc1cc([C@H]2CC(=O)Oc3cc(O)c4c(c32)O[C@H](c2cc(O)c(OC)c(O)c2)[C@@H](O)C4)ccc1O | – | 50.8 µM | Active | Activity [5]: Active; Activity [6]: 11%; Activity [7]: inactive |
| COc1ccc([C@H]2Oc3cc(O)cc(O)c3C[C@H]2OC(=O)c2cc(O)c(O)c(O)c2)cc1O | – | – | – | Activity [8]: Active; Activity [9]: inactive |
| O=C(O[C@@H]1Cc2c(O)cc(O)cc2O[C@@H]1c1ccc(O)c(O)c1)c1cc(O)c(O)c(O)c1 [EPICATECHIN GALLATE] | – | 1.47 µM | – | Activity [8]: Active; Activity [9]: inactive |
| COc1cc(/C=C/C(=O)O[C@@H]2Cc3c(O)cc(O)cc3O[C@@H]2c2cc(O)c(O)c(O)c2)ccc1O | Active | – | – | – |
